ANO1 block = inhibitors of mouse TMEM16A calcium-activated chloride channel | HEK293 TMEM16A/YFP iodide influx fluorescence, ionomycin | actives 1.2% (n = 310,000) | normalized B-score (activity score, 25-100; higher = stronger inhibition) at 10 µM | Q8BHY3;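 active = ratio plate-corrected score three or more library SD toward inhibition, starting fluorescence score within five deviations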;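 also: score derived from kinetic fluorescence span divided by baseline fluorescence per well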
Target sequence (Q8BHY3 whole entry, looked up): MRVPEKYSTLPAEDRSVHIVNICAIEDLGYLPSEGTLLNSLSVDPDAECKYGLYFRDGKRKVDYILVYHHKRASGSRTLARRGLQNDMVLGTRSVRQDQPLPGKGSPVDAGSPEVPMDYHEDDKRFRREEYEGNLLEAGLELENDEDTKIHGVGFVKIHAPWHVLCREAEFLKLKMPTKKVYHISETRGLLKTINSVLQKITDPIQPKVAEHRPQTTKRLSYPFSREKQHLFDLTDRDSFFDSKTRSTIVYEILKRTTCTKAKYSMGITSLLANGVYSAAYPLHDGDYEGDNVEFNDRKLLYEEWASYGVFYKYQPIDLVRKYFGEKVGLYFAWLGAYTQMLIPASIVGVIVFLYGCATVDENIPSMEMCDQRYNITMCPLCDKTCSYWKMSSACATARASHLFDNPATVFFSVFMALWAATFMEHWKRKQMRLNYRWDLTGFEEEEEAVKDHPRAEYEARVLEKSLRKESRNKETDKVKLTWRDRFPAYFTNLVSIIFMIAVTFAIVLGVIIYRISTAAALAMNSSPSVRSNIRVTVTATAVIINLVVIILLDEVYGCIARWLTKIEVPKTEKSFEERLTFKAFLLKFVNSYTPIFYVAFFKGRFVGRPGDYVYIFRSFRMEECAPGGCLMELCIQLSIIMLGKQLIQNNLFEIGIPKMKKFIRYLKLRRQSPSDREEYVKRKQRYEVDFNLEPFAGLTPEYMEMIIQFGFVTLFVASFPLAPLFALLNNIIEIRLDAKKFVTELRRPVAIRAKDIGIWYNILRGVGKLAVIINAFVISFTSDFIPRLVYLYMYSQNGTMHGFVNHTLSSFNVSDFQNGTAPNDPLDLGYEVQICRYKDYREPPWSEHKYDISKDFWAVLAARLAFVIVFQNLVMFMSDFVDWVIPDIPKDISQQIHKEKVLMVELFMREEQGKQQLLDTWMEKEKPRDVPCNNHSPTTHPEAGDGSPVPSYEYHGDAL
TMEM16A act = activators or potentiators of mouse TMEM16A chloride channel. Q8BHY3. HEK293 TMEM16A/YFP-H148Q/I152L, iodide quench fluorescence; active compounds read low. B-score at 10 µM. actives 0.3% (n = 340,000). AID 623877;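 active = fluorescence-ratio B-score plate-corrected deviation score at least 3 library SD below zero, with starting fluorescence score within 5 deviations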;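 also: channel opened by trigger with iodide after compound preincubation; score built on the fluorescence ratio of max minus min over baseline; more negative score means more quench and so TMEM16A activation or potentiation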
MT1-MMP act inh = inhibitors of human MT1-MMP activation; P50281; HT1080 RFP-PRO-GFP cells, GFP/RFP ratio fluorescence, overnight; percent of plate control window, DMSO zero; GFP/RFP ratio change, % at 20 µM; actives 0.061% (n = 360,000); AID 651647;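 active = GFP/RFP ratio change of at least 30% with cell ATP level not reduced by more than half and red fluorescence within 50% of control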
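system = RFP-PRO-GFP reporter HT1080 cells | dosing = 20 µM single dose, 1% DMSO | timing = overnight cell settling, then overnight compound exposure, 37 °C, 5% CO2 | read-out basis = GFP/RFP fluorescence ratio | controls = DMSO and RFP-L50D-GFP cell wells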
DAGLB inh = blocks human DAGLB lipase activity; Q8NCG7; HEK293T DAGLB membrane lysate, EnzChek fluorogenic substrate; inhibition, % at 5.17 µM; actives 0.059% (n = 340,000); in the data active = inhibition above about 34%
Numbers stand for hits; – = inactive; · = no result given. Sampled rows, rich in hits. Any-hit rate of the full collection: about 1.3%.

SMILES | ANO1 block | TMEM16A act | MT1-MMP act inh | DAGLB inh
COc1ccc(OCCSc2ncccn2)cc1 | – | – | – | –
Cc1ccc(C(O)c2ncc(-c3ccccc3C(F)(F)F)[nH]2)cc1F (stereo not given) | · | · | – | ·
CO/N=C/c1ccc(N2CCN(C(=O)c3cccc(C(F)(F)F)c3)CC2)c([N+](=O)[O-])c1 | – | – | – | –
CN(N)c1ccc2c(C(F)(F)F)cc(C(F)(F)F)nc2n1 | – | – | – | –
O=C(c1cc(COc2ccc3ncccc3c2)on1)N1CCC(O)CC1 | – | – | – | –
CN(Cc1ccccc1F)c1ncnc2sccc12 | – | – | – | –
CC1(C)C2(C#N)C(=O)NC(=O)C12C#N (stereo not given) | · | – | – | –
CCOC(=O)C1=C[C@@H](C(C)C)N(S(=O)(=O)c2ccc(C)cc2)[C@H]1c1ccc(C(F)(F)F)cc1 | · | · | – | ·
Cc1cnc(NC(=O)c2ccc3c(c2)OCCO3)s1 | · | – | – | –
Cc1ccc(C(=O)CSC2=C(C#N)C(c3ccco3)CC(=O)N2)c(C)c1 (stereo not given) | 25 | – | – | –
OC(COCc1ccccc1)COCc1ccccc1 | · | – | – | –
CC(C)=CCc1c(O)cc2oc3c(CC=C(C)C)c(O)c(O)c(CC=C(C)C)c3c(=O)c2c1O | 100 | – | – | –
CCOc1cc(C)nc(N2CCC(C(=O)NCC3CCCO3)CC2)n1 (stereo not given) | · | – | – | –
CCn1c(CNc2cccc(Cl)c2)nnc1SCC(=O)OC1CCCCC1 | – | – | – | –
CC(C)Cn1c(CN2CCCCC2C)nc2c1c(=O)n(C)c(=O)n2C (stereo not given) | – | -8.2 | – | –
O=C(NCc1ccccc1Cl)c1ccc(S(=O)(=O)Nc2cccc(C(F)(F)F)c2)cc1 | 100 | – | – | –
CCN(CC)CCNC(=O)c1ccc(NC(=O)c2ccccc2-c2ccc(C(F)(F)F)cc2)cc1 | – | – | – | –
CC(=O)C1=C(O)C(=O)N(c2ccc(C(=O)O)cc2)C1c1ccccc1 (stereo not given) | – | -14 | – | –
Cc1onc(-c2ccccc2)c1C(=O)Nc1nnc(C(C)C)s1 | – | – | – | –
CCOC(=O)C1=C(C)NC(C)=C(C(=O)OCC)C1C(=O)OCC(=O)N1CCOCC1 | · | – | – | –
O=C(c1cc(COc2ccc3ncccc3c2)on1)N1CCCC(O)C1 (stereo not given) | – | – | – | –
CN1CCc2c(sc(N)c2C(N)=O)C1 | – | – | – | –
COc1cccc(COc2cc3ccccc3nc2C)c1 | 25 | – | – | –
O=c1c(-c2ccco2)nc2ccccc2n1C(CCc1ccccc1)c1nc2ccccc2[nH]1 (stereo not given) | · | · | – | ·
Cc1nc2ccc(NC(=O)c3cccs3)cc2c(=O)n1Cc1ccc(Cl)cc1 | 100 | – | – | –
SMILES | ANO1 block | TMEM16A act | MT1-MMP act inh | DAGLB inh
FC(F)C(F)(F)C(F)(F)C(F)(F)c1cc(-c2ccccc2)n[nH]1 | 100 | – | – | –
Cc1ccc(Sc2ccc(NC(=O)CCN3C(=O)NC4(CCCC4)C3=O)cc2)c(C)c1 | · | -24 | – | –
O=C(COC(=O)c1ccccc1NS(=O)(=O)c1ccc(Cl)cc1)NCc1ccccc1 | 100 | – | – | –
COc1ccc(-c2nc(N)ncc2-c2ccccc2)c(O)c1 | – | – | – | –
CCOC(=O)C1Nc2ccccc2C2C(O)C(O)CC12 (stereo not given) | – | – | 46 | –
CC(C)(C)OC(=O)C[C@@H]1C/C=C\C[C@@H](CC(=O)N(CCO)Cc2ccccc2)C(=O)NCCOC1=O | · | -4.8 | – | –
CC(C)(CC(=O)O)CC(=O)N1CCN(c2nc3ccc(Cl)cc3s2)CC1 | – | – | – | –
CCCc1cc(-c2[nH]ncc2-c2ccc3c(c2)OCCCO3)c(O)cc1O | 25 | – | – | –
CCC(Oc1ccccc1)C(=O)Nc1ncc([N+](=O)[O-])s1 (stereo not given) | 25 | – | – | –
O=c1cc(C(F)(F)F)[nH]c2c(C(F)(F)F)cccc12 | 100 | – | – | –
CC(=O)Nc1cccc(Oc2nc(NCCN(C)C)nc3ccsc23)c1 | · | · | – | ·

Screening results deposited in PubChem by several laboratories.
